Test results as given in ChEMBL document CHEMBL2331220, “Benzimidazole clubbed with triazolo-thiadiazoles and triazolo-thiadiazines: new anticancer agents” (2013).

What was measured:
Assay type in all cases: functional
MDA-MB-468 = test: Cytotoxicity against human MDA-MB-468 cells after 48 hrs by SRB assay; settings: MDA-MB-468, 48 h
Method in brief: (§1)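 NCI 60-line five-dose screen. Cells were preincubated 24 h at 37 °C under 5% CO2 and 100% humidity, and time-zero plates were TCA-fixed when compound was added. Five 10-fold concentrations (0.01–100) were tested for 48 h. Cells were fixed with cold TCA (final 10%, 60 min, 4 °C), stained with 0.4% SRB for 10 min, and read at 515 nm. GI50, TGI and LC50 came from growth-percentage formulas, with out-of-range values given as > or <.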

DU-145 = test: Cytotoxicity against human DU145 cells after 48 hrs by SRB assay; settings: DU-145, 48 h; method in brief: as §1
ACHN = test: Cytotoxicity against human ACHN cells after 48 hrs by SRB assay; method in brief: as §1
NCI/ADR-RES = test: Cytotoxicity against human NCI/ADR-RES cells after 48 hrs by SRB assay; method in brief: as §1
OVCAR-5 = test: Cytotoxicity against human OVCAR5 cells after 48 hrs by SRB assay; settings: OVCAR-5, 48 h; method in brief: as §1
OVCAR-4 = test: Cytotoxicity against human OVCAR4 cells after 48 hrs by SRB assay; settings: OVCAR-4, 48 h; method in brief: as §1
SK-MEL-2 = test: Cytotoxicity against human SK-MEL-2 cells after 48 hrs by SRB assay; settings: SK-MEL-2, 48 h; method in brief: as §1
M14 = test: Cytotoxicity against human M14 cells after 48 hrs by SRB assay; settings: M14, 48 h; method in brief: as §1
LOX IMVI = test: Cytotoxicity against human LOXIMVI cells after 48 hrs by SRB assay; method in brief: as §1
SNB-75 = test: Cytotoxicity against human SNB75 cells after 48 hrs by SRB assay; settings: SNB-75, 48 h
Method in brief: (§2)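 NCI 60-line five-dose screen: cells plated, held 24 h at 37 °C, 5% CO₂ before treatment, with a TCA-fixed time-zero plate. Five final concentrations (0.01–100 µM, 10-fold dilutions) for 48 h. Cells fixed with cold TCA (10% final) and stained with 0.4% SRB in 1% acetic acid. Dye dissolved in 10 mM Tris and read at 515 nm. GI₅₀, TGI and LC₅₀ taken from percent-growth curves.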

SF-268 = test: Cytotoxicity against human SF268 cells after 48 hrs by SRB assay; settings: SF-268, 48 h; method in brief: as §1
HT-29 = test: Cytotoxicity against human HT-29 cells after 48 hrs by SRB assay; settings: HT-29, 48 h; method in brief: as §1
HCT-116 = test: Cytotoxicity against human HCT116 cells after 48 hrs by SRB assay; settings: HCT-116, 48 h; method in brief: as §1
NCI-H226 = test: Cytotoxicity against human NCI-H226 cells after 48 hrs by SRB assay; settings: NCI-H226, 48 h; method in brief: as §1
NCI-H23 = test: Cytotoxicity against human NCI-H23 cells after 48 hrs by SRB assay; settings: NCI-H23, 48 h; method in brief: as §1
A549 = test: Cytotoxicity against human A549 cells after 48 hrs by SRB assay; settings: A549, 48 h; method in brief: as §1
SR = test: Cytotoxicity against human SR cells after 48 hrs by SRB assay; method in brief: as §2
RPMI-8226 = test: Cytotoxicity against human RPMI8226 cells after 48 hrs by SRB assay; settings: RPMI-8226, 48 h; method in brief: as §1
IGROV-1 = test: Growth inhibition of human IGROV1 cells at 10 uM after 48 hrs by SRB assay relative to control; settings: IGROV-1, 48 h, read-out: GI
Method in brief: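 NCI single-dose primary screen: compound added at 1 × 10⁻⁵ M, cultures incubated 48 h. Protein stained with sulforhodamine B. Result given as percent growth of treated cells relative to untreated controls, where negative values mean cell kill.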

[1] = read-out: LC50 (the source's name)
[2] = read-out: pLC50 (the source's name) (converted)

## O=C(CCc1nnc2sc(-c3ccc(Cl)cc3Cl)nn12)c1nc2ccccc2[nH]1
MDA-MB-468; read-out: GI50
  GI50: 699 nM
MDA-MB-468; read-out: LC50
  LC50: 5410 nM
MDA-MB-468; read-out: TGI
  TGI: 2150 nM
MDA-MB-468; read-out: pGI50 (converted)
  GI50: 692 nM
MDA-MB-468; read-out: pLC50 (converted)
  LC50: 5370 nM
MDA-MB-468; read-out: pTGI (converted)
  TGI: 2140 nM
DU-145; read-out: GI50
  GI50: 1200 nM
DU-145; [1]
  CC50: 5020 nM
DU-145; read-out: TGI
  TGI: 2460 nM
DU-145; read-out: pGI50 (converted)
  GI50: 1200 nM
DU-145; [2]
  CC50: 5010 nM
DU-145; read-out: pTGI (converted)
  TGI: 2450 nM
ACHN; read-out: GI50
  GI50: 339 nM
ACHN; read-out: LC50
  LC50 (50% lethal concentration): 4670 nM
ACHN; read-out: TGI
  TGI: 1350 nM
ACHN; read-out: pGI50 (converted)
  GI50: 339 nM
ACHN; read-out: pLC50 (converted)
  LC50 (50% lethal concentration): 4680 nM
ACHN; read-out: pTGI (converted)
  TGI: 1350 nM
NCI/ADR-RES; read-out: GI50
  GI50: 1560 nM
NCI/ADR-RES; read-out: LC50
  LC50: > 100000 nM
NCI/ADR-RES; read-out: TGI
  TGI: 5800 nM
NCI/ADR-RES; read-out: pGI50 (converted)
  GI50: 1550 nM
NCI/ADR-RES; read-out: pLC50 (converted)
  LC50: > 100000 nM
NCI/ADR-RES; read-out: pTGI (converted)
  TGI: 5750 nM
OVCAR-5; read-out: GI50
  GI50: 1880 nM
OVCAR-5; [1]
  CC50: 8390 nM
OVCAR-5; read-out: TGI
  TGI: 3980 nM
OVCAR-5; read-out: pGI50 (converted)
  GI50: 1910 nM
OVCAR-5; [2]
  CC50: 8320 nM
OVCAR-5; read-out: pTGI (converted)
  TGI: 3980 nM
OVCAR-4; read-out: GI50
  GI50: 971 nM
OVCAR-4; [1]
  CC50: 8040 nM
OVCAR-4; read-out: TGI
  TGI: 2820 nM
OVCAR-4; read-out: pGI50 (converted)
  GI50: 977 nM
OVCAR-4; [2]
  CC50: 8130 nM
OVCAR-4; read-out: pTGI (converted)
  TGI: 2820 nM
SK-MEL-2; read-out: GI50
  GI50: 1760 nM
SK-MEL-2; [1]
  CC50: > 100000 nM
SK-MEL-2; read-out: TGI
  TGI: 6670 nM
SK-MEL-2; read-out: pGI50 (converted)
  GI50: 1780 nM
SK-MEL-2; [2]
  CC50: > 100000 nM
SK-MEL-2; read-out: pTGI (converted)
  TGI: 6610 nM
M14; read-out: GI50
  GI50: 596 nM
M14; read-out: TGI
  TGI: 2450 nM
M14; read-out: pGI50 (converted)
  GI50: 603 nM
M14; read-out: pTGI (converted)
  TGI: 2450 nM
LOX IMVI; read-out: GI50
  GI50: 363 nM
LOX IMVI; read-out: TGI
  TGI: 1590 nM
LOX IMVI; read-out: pGI50 (converted)
  GI50: 363 nM
LOX IMVI; read-out: pTGI (converted)
  TGI: 1580 nM
SNB-75; read-out: GI50
  GI50: 1960 nM
SNB-75; [1]
  CC50: 17100 nM
SNB-75; read-out: TGI
  TGI: 4650 nM
SNB-75; read-out: pGI50 (converted)
  GI50: 1950 nM
SNB-75; [2]
  CC50: 17000 nM
SNB-75; read-out: pTGI (converted)
  TGI: 4680 nM
SF-268; read-out: GI50
  GI50: 740 nM
SF-268; [1]
  CC50: 5150 nM
SF-268; read-out: TGI
  TGI: 2140 nM
SF-268; read-out: pGI50 (converted)
  GI50: 741 nM
SF-268; [2]
  CC50: 5130 nM
SF-268; read-out: pTGI (converted)
  TGI: 2140 nM
HT-29; read-out: GI50
  GI50: 362 nM
HT-29; [1]
  CC50: > 100000 nM
HT-29; read-out: TGI
  TGI: 1810 nM
HT-29; read-out: pGI50 (converted)
  GI50: 363 nM
HT-29; [2]
  CC50: > 100000 nM
HT-29; read-out: pTGI (converted)
  TGI: 1820 nM
HCT-116; read-out: GI50
  GI50: 320 nM
HCT-116; [1]
  CC50: 5060 nM
HCT-116; read-out: TGI
  TGI: 1240 nM
HCT-116; read-out: pGI50 (converted)
  GI50: 316 nM
HCT-116; [2]
  CC50: 5010 nM
HCT-116; read-out: pTGI (converted)
  TGI: 1230 nM
NCI-H226; read-out: GI50
  GI50: 244 nM
NCI-H226; [1]
  CC50: 2590 nM
NCI-H226; read-out: TGI
  TGI: 696 nM
NCI-H226; read-out: pGI50 (converted)
  GI50: 245 nM
NCI-H226; [2]
  CC50: 2570 nM
NCI-H226; read-out: pTGI (converted)
  TGI: 692 nM
NCI-H23; read-out: GI50
  GI50: 719 nM
NCI-H23; read-out: TGI
  TGI: 2480 nM
NCI-H23; read-out: pGI50 (converted)
  GI50: 724 nM
NCI-H23; read-out: pTGI (converted)
  TGI: 2450 nM
A549; read-out: GI50
  GI50: 2070 nM
A549; [1]
  CC50: > 100000 nM
A549; read-out: TGI
  TGI: 5630 nM
A549; read-out: pGI50 (converted)
  GI50: 2090 nM
A549; [2]
  CC50: > 100000 nM
A549; read-out: pTGI (converted)
  TGI: 5620 nM
SR; read-out: GI50
  GI50: 333 nM
SR; [1]
  CC50: > 100000 nM
SR; read-out: TGI
  TGI: > 100000 nM
SR; read-out: pGI50 (converted)
  GI50: 331 nM
SR; [2]
  CC50: > 100000 nM
SR; read-out: pTGI
  TGI: > 100000 nM
RPMI-8226; read-out: GI50
  GI50: 352 nM
RPMI-8226; [1]
  CC50: > 100000 nM
RPMI-8226; read-out: TGI
  TGI: 1760 nM
RPMI-8226; read-out: pGI50 (converted)
  GI50: 355 nM
RPMI-8226; [2]
  CC50: > 100000 nM
RPMI-8226; read-out: pTGI (converted)
  TGI: 1780 nM
IGROV-1
  inhibition of growth at 10 µM: ≤ 32%
